Measured values published in EPA's CvTdb concentration-time database.
“And” between values parts separate entries of the source, which are not always exact repeats. Equal values may be shown once.

Key:
rat [1] = test: concentration in blood after dosing
human [2] = test: concentration in expired air after dosing; negative times count back from the end of exposure; conditions: dosed: 1,3-butadiene, 5 ppm, inhalation, duration: 120 min
Outline: (§1)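 Concentration-versus-time or amount-versus-time points were compiled from published in vivo toxicokinetic studies and from two structured collections. The studies were found by PubMed searching, classifier screening and manual review. Points were mostly digitised from plot screenshots with WebPlotDigitizer, otherwise copied from tables, and kept in the reported units. Dose, route, subject details and medium were curated by hand from each paper, and sampling and analytical methods follow each source and were often unreported.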

rat [3] = test: concentration in expired air after dosing; conditions: dosed: 1,1,2-trichloroethane, 501 ppm, inhalation, duration: 6 hr
rat [4] = test: concentration in expired air after dosing; conditions: dosed: 1,1,2-trichloroethane, 501 ppm, inhalation, duration: 6 hr; remark: listed apart in the source
rat [5] = test: amount in urine after dosing (umol); conditions: dosed: tert-amyl methyl ether, 38.4 ppm, inhalation, duration: 4 hr, F344 (Harlan Winkelmann)
human [6] = test: amount in urine after dosing (umol); conditions: dosed: tert-amyl methyl ether
Outline: as §1

human [7] = test: concentration in blood after dosing; negative times count back from the end of exposure; conditions: inhalation
Outline: as §1

human [8] = test: concentration in blood after dosing; conditions: dosed: tert-amyl methyl ether
Outline: as §1

rat [9] = test: concentration in plasma after dosing; conditions: dosed: propylparaben, oral, male, Wistar
rat [10] = test: concentration in blood after dosing; conditions: dosed: isoflurane, 50000 ppm, dermal, duration: 4 hr, male, F344
rat [11] = test: concentration in blood after dosing; conditions: dosed: isoflurane, 50000 ppm, dermal, duration: 4 hr, male, F344; remark: listed apart in the source
rat [12] = test: concentration in blood after dosing; conditions: dosed: isoflurane, 50000 ppm, dermal, duration: 4 hr, male, F344; remark: listed apart in the source
rat [13] = test: concentration in blood after dosing; conditions: dosed: isoflurane, 50000 ppm, dermal, duration: 4 hr, male, F344; remark: listed apart in the source
rat [14] = test: concentration in blood after dosing; conditions: dosed: isoflurane, 50000 ppm, dermal, duration: 4 hr, male, F344; remark: listed apart in the source
human [15] = test: negative times count back from the end of exposure; conditions: dosed: toluene, 200 mg/m^3, inhalation, duration: 2 hr, male
Outline: as §1

C=CC=C [1,3-butadiene]
rat [1], dosed: 1,3-butadiene, inhalation, duration: 6 hr, Sprague Dawley
Conditions	concentration in blood [nM]
1.898 h, 63 ppm	1290
1.898 h, 616 ppm	15300
1.898 h, 1249 ppm	31200
2.9 h, 63 ppm	1400
2.9 h, 616 ppm	17200
2.9 h, 1249 ppm	35400
3.895 h, 63 ppm	1250
3.895 h, 616 ppm	16500
3.903 h, 1249 ppm	38700
5.893 h, 616 ppm	18500
5.901 h, 63 ppm	1260
5.901 h, 1249 ppm	39600
5.931 h, 1249 ppm	9110
5.962 h, 1249 ppm	6000
5.977 h, 63 ppm	342
5.993 h, 616 ppm	4050
6.016 h, 1249 ppm	7440
6.077 h, 63 ppm	286
6.092 h, 616 ppm	2800
6.092 h, 1249 ppm	4210
6.176 h, 1249 ppm	4260
6.184 h, 616 ppm	3100
6.23 h, 63 ppm	198
6.314 h, 63 ppm	181
6.329 h, 616 ppm	2350
6.391 h, 63 ppm	101

human [2]
Conditions	concentration in expired air [ppm]
0.1234 h	0.329
0.1404 h	0.298
0.1642 h	0.278
0.1948 h	0.278
0.2288 h	0.267
0.2661 h	0.267
0.3375 h	0.226
0.402 h	0.206
0.436 h	0.185
0.4734 h	0.175
0.5006 h	0.144
0.5447 h	0.144
0.6059 h	0.144
0.6602 h	0.123
0.701 h	0.123
0.7588 h	0.103
0.8029 h	0.103
0.8505 h	0.0823
0.9049 h	0.0823
16 s	4.55
77 s	0.782
126 s	0.535
200 s	0.473
249 s	0.35
334 s	0.37

human [2], during exposure
Conditions	concentration in expired air [ppm]
-1.834 h	3.95
-1.67 h	4.25
-1.501 h	3.62
-1.331 h	4.38
-1.168 h	4.56
-0.9977 h	3.77
-0.8313 h	3.79
-0.6614 h	4.14
-0.3284 h	4.31
-0.1653 h	4.58

ClCC(Cl)Cl [1,1,2-trichloroethane]
concentration in expired air [ng/mL]
Conditions	rat [3]	rat [4]
0.1604 h	149	–
0.3009 h	215	–
0.4836 h	275	248
0.7365 h	258	321
0.9895 h	331	250
1.495 h	272	233
2.493 h	–	201
2.507 h	253	–
3.491 h	–	225
3.505 h	180	–
3.996 h	164	197
4.488 h	–	185
4.502 h	139	–
4.98 h	152	134
6.498 h	75.2	67.1
6.989 h	51.8	42.2
7.481 h	–	36.1
7.495 h	24.6	–
7.987 h	14.7	21.3
8.985 h	6.7	11.1
9.996 h	5.67	3.53
10.98 h	3.53	2.46
13 min	–	204
223 s	–	110

CCC(C)(C)O [tert-amyl alcohol]
rat [5]
Conditions	amount in urine
5.91 h	0.0178
11.97 h	0.0273
17.83 h	0.0115
23.9 h	0.0462

oral
Conditions	amount in urine	concentration in blood [nM]
human [6], 0 h, 5 mg	0.00166	–
human [6], 0 h, 15 mg	0.00586	–
human [6], 6.182 h, 15 mg	0.181	–
human [6], 6.2 h, 5 mg	0.176	–
human [6], 11.93 h, 15 mg	0.0638	–
human [6], 11.99 h, 5 mg	0.0598	–
human [6], 17.98 h, 15 mg	0.0106	–
human [6], 18.09 h, 5 mg	0.0183	–
human [8], 0.9886 h, 15 mg	–	972
human [8], 1.015 h, 5 mg	–	445
human [8], 2.032 h, 15 mg	–	777
human [8], 2.058 h, 5 mg	–	340
human [8], 3.046 h, 5 mg	–	276
human [8], 3.982 h, 15 mg	–	540
human [8], 4.006 h, 5 mg	–	220
human [8], 6.037 h, 5 mg	–	155
human [8], 6.041 h, 15 mg	–	355
human [8], 8.046 h, 15 mg	–	254
human [8], 8.067 h, 5 mg	–	111
human [8], 9.995 h, 15 mg	–	177
human [8], 10.02 h, 5 mg	–	86.5
human [8], 12.03 h, 15 mg	–	101
human [8], 12.05 h, 5 mg	–	67.4

inhalation, duration: 4 hr
Conditions	amount in urine	concentration in blood [nM]
human [6], 0.144 h, 38.4 ppm	1.36	–
human [6], 5.941 h, 3.8 ppm	0.345	–
human [6], 6.198 h, 38.4 ppm	2.11	–
human [6], 12.1 h, 3.8 ppm	0.143	–
human [6], 12.11 h, 38.4 ppm	1.74	–
human [6], 17.91 h, 3.8 ppm	0.0476	–
human [6], 18.16 h, 38.4 ppm	0.992	–
human [6], 24.21 h, 38.4 ppm	0.62	–
human [6], 30.05 h, 38.4 ppm	0.248	–
human [6], 36.11 h, 38.4 ppm	0.372	–
human [6], 248 s, 3.8 ppm	0.119	–
human [8], 2.005 h, 3.8 ppm	–	816
human [8], 2.034 h, 38.4 ppm	–	7740
human [8], 3.957 h, 38.4 ppm	–	6550
human [8], 3.966 h, 3.8 ppm	–	480
human [8], 6.018 h, 38.4 ppm	–	5900
human [8], 7.942 h, 38.4 ppm	–	4140
human [8], 9.948 h, 38.4 ppm	–	3160
human [8], 11.98 h, 38.4 ppm	–	2850
human [8], 23.91 h, 38.4 ppm	–	835
human [8], 78 s, 3.8 ppm	–	960
human [8], 99 s, 38.4 ppm	–	9530

human [7], dosed: tert-amyl methyl ether, duration: 4 hr, male
Conditions	concentration in blood [nM]
0.6509 h, 50 ppm	17000
0.7385 h, 15 ppm	4840
1.158 h, 50 ppm	16000
1.169 h, 15 ppm	4710
2.413 h, 50 ppm	13400
2.567 h, 15 ppm	4380
6.871 h, 50 ppm	7280
7.192 h, 15 ppm	2200
19.71 h, 50 ppm	1840
19.75 h, 15 ppm	597
141 s, 15 ppm	5450

concentration in blood [nM], human [7], dosed: tert-amyl methyl ether, duration: 4 hr, male, during exposure
Conditions	-4 h	-3.999 h	-3.146 h	-3.049 h	-1.944 h	-1.922 h	-1.113 h	-1.062 h
15 ppm	6	–	–	1700	–	3520	–	4030
50 ppm	–	10	6060	–	5580	–	11900	–

ClC=C(Cl)Cl [trichloroethene]
human [7], dosed: trichloroethene, 100 ppmv, duration: 240 min, male
Conditions	concentration in blood [ng/mL]
0.2522 h	634
0.3977 h	426
0.9604 h	198
1.911 h	112
4.055 h	4.16

human [7], dosed: trichloroethene, 100 ppmv, duration: 240 min, male, during exposure
Conditions	concentration in blood [ng/mL]
-226 s	1170
-175 s	1170
-3.513 h	588
-3.022 h	851
-2.029 h	1100
-1.031 h	1040

CCCOC(=O)c1ccc(O)cc1 [propylparaben]
concentration in plasma [ng/mL], rat [9]
Conditions	0.2504 h	0.5008 h	0.9984 h	1.002 h	2 h	2.003 h	4 h	4.003 h	297 s
3 mg/kg	871	280	–	88.4	82.5	–	–	–	495
10 mg/kg	3140	1720	466	–	271	–	23.6	–	1790
100 mg/kg	8510	7830	4220	–	2980	–	495	–	8610
1000 mg/kg	14100	17200	–	11500	–	9040	–	6390	15900

FC(F)OC(Cl)C(F)(F)F (configuration not stated) [isoflurane]
concentration in blood [ng/mL]
Conditions	rat [10]	rat [11]	rat [12]	rat [13]	rat [14]
0.5 h	–	418	19.6	510	1120
1 h	–	1010	–	699	2500
2 h	1120	–	1730	1610	3610
3 h	1520	1610	2030	1720	3220
4 h	1210	516	824	915	2520

rat [1], dosed: isoflurane, 50000 ppm, dermal, duration: 4 hr, male, F344
Conditions	concentration in blood
0.5 h	614 ng/mL
1 h	810 ng/mL and 1520 ng/mL
2 h	1610 ng/mL and 1420 ng/mL
3 h	1520 ng/mL
4 h	706 ng/mL

O=C(O)CNC(=O)c1ccccc1 [hippuric acid]
human [15]
Conditions	amount in urine after dosing [µmol/min]
3.981 h	2.61
7.978 h	0.699
12.06 h	0.451
20.04 h	0.258

Conditions	amount in urine after dosing [µmol/min]
human [15], -49 s, during exposure	4.88

CCCCOCCO [2-butoxyethanol]
human [7], dosed: 2-butoxyethanol, 20 ppm, duration: 2 hr
Conditions	concentration in blood [nM]
0.1474 h	4330
0.3298 h	3310
0.4842 h	3420
0.6526 h	2200
1.004 h	1410
1.326 h	1000
1.663 h	1090
1.986 h	987
25 s	7200
227 s	4220

human [7], dosed: 2-butoxyethanol, 20 ppm, duration: 2 hr, during exposure
Conditions	concentration in blood [nM]
-1.916 h	2830
-1.832 h	2770
-1.677 h	4530
-1.34 h	5020
-1.018 h	7010
-0.6807 h	7200
-0.3438 h	7400
